Results as given in ChEMBL document CHEMBL2384933, “Vitexin inhibits inflammatory pain in mice by targeting TRPV1, oxidative stress, and cytokines” (J Nat Prod, 2013).
Calls of active or inactive are those of the source.

Experiments:
Type in all cases: functional, organism-based
Mus musculus [1] = assay: Antinociceptive activity in Swiss mouse assessed as inhibition of carrageenan-induced thermal hyperalgesia at 1 mg/kg, ip administered 30 mins prior to carrageenan-challenge measured after 1 to 5 hrs by hot plate test; parameters: dose 1 mg/kg
Method in brief: (§1)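 Doses of 1–10 mg/kg given ip 30 min before intraplantar carrageenan (300 μg/paw). Hot plate held at 55 °C; latency to jump or lick paws recorded at 1, 3 and 5 h, with a 30 s cutoff. Two baseline latencies taken at least 10 min apart. Six mice per group.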

Mus musculus [2] = assay: Antinociceptive activity in Swiss mouse assessed as inhibition of carrageenan-induced thermal hyperalgesia at 3 to 10 mg/kg, ip administered 30 mins prior to carrageenan-challenge measured after 1 to 5 hrs by hot plate test; method in brief: as §1
Mus musculus [3] = assay: Antinociceptive activity in Swiss mouse assessed as inhibition of carrageenan-induced mechanical hyperalgesia at 1 to 3 mg/kg, ip administered 30 mins prior to carrageenan-challenge measured after 5 hrs by electronic pressure-meter test
Method in brief: (§2)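 Doses of 1–10 mg/kg given ip 30 min before intraplantar carrageenan (300 μg/paw). Electronic pressure-meter applied to mice on a wire grid floor; paw withdrawal with flinching was the end point, and each value is the average of three readings. Result reported as Δ withdrawal threshold (g) from baseline at 1, 3 and 5 h. Six mice per group; two-way ANOVA.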

Mus musculus [4] = assay: Antinociceptive activity in Swiss mouse assessed as inhibition of carrageenan-induced mechanical hyperalgesia at 10 mg/kg, ip administered 30 mins prior to carrageenan-challenge measured after 1 to 5 hrs by electronic pressure-meter test; parameters: dose 10 mg/kg; method in brief: as §2
Mus musculus [5] = assay: Antinociceptive activity in Swiss mouse assessed as inhibition of carrageenan-induced mechanical hyperalgesia at 1 to 3 mg/kg, ip administered 30 mins prior to carrageenan-challenge measured after 3 hrs by electronic pressure-meter test; method in brief: as §2
Mus musculus [6] = assay: Antinociceptive activity in ip dosed Swiss mouse assessed as inhibition of carrageenan-induced thermal hyperalgesia administered 30 mins prior to carrageenan-challenge measured after 1 to 5 hrs by hot plate test; method in brief: as §1
Mus musculus [7] = assay: Antinociceptive activity in ip dosed Swiss mouse assessed as inhibition of carrageenan-induced mechanical hyperalgesia administered 30 mins prior to carrageenan-challenge measured at 1 to 5 hrs by electronic pressure-meter test; method in brief: as §2
Mus musculus [8] = assay: Antinociceptive activity in Swiss mouse assessed as decrease in complete Freund's adjuvant-induced time spent for licking paw at 10 mg/kg, ip administered 30 mins prior to complete Freund's adjuvant-challenge measured after 30 mins; parameters: dose 10 mg/kg
Method in brief: (§3)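 Dosed ip 30 min before intraplantar CFA (10 μL/paw). Flinches and licking time of the injected paw counted over 0–30 min and expressed as totals for 30 min. Six mice per group; representative of two experiments.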

Mus musculus [9] = assay: Antinociceptive activity in Swiss mouse assessed as decrease in capsaicin-induced time spent for licking paw at 10 mg/kg, ip administered 30 mins prior to capsaicin-challenge measured after 5 mins; parameters: dose 10 mg/kg
Method in brief: (§4)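 Pretreatment ip 30 min before intraplantar capsaicin (1.6 μg/paw), given after an adaptation period. Mice observed individually for 5 min afterwards. Total flinches and time spent licking the injected paw were scored. Six mice per group; representative of two experiments; one-way ANOVA with Tukey's test.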

Mus musculus [10] = assay: Antinociceptive activity in Swiss mouse assessed as inhibition of capsaicin-induced paw flinching at 10 mg/kg, ip administered 30 mins prior to capsaicin-challenge measured after 5 mins; parameters: dose 10 mg/kg; method in brief: as §4
Mus musculus [11] = assay: Antinociceptive activity in Swiss mouse assessed as decrease in formalin-induced time spent for licking paw at 10 mg/kg, ip administered 30 mins prior to formalin-challenge measured after 30 mins; parameters: dose 10 mg/kg
Method in brief: (§5)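 Given ip 30 min before intraplantar formalin (25 μL of 1.5% in saline). Paw flinches and licking time recorded from 0 to 30 min in 5-min bins, covering the first (0–5 min) and second (10–30 min) phases. Six mice per group; representative of two experiments.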

Mus musculus [12] = assay: Antinociceptive activity in Swiss mouse assessed as inhibition of formalin-induced paw flinching at 10 mg/kg, ip administered 30 mins prior to formalin-challenge measured after 30 mins; parameters: dose 10 mg/kg; method in brief: as §5
Mus musculus [13] = assay: Antinociceptive activity in Swiss mouse assessed as inhibition of phenyl-p-benzoquinone-induced writhing response at 10 mg/kg, ip administered 30 mins prior to phenyl-p-benzoquinone-challenge measured for 20 mins; parameters: dose 10 mg/kg
Method in brief: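 Pretreatment ip 30 min before ip phenyl-p-benzoquinone (1890 μg/kg in 2% DMSO/saline). Cumulative writhing score counted over 20 min. Six mice per group; representative of two experiments.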

Mus musculus [14] = assay: Antinociceptive activity in Swiss mouse assessed as inhibition of acetic acid-induced writhing response at 0.3 mg/kg, ip administered 30 mins prior to acetic acid-challenge measured for 20 mins; parameters: dose 0.3 mg/kg
Method in brief: (§6)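 Doses of 0.3–10 mg/kg given ip in saline 30 min before ip acetic acid (0.8% v/v in saline, 10 mL/kg). Cumulative abdominal writhing counted over 20 min and presented in 2-min intervals. Six mice per group; representative of two experiments.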

Mus musculus [15] = assay: Antinociceptive activity in Swiss mouse assessed as inhibition of acetic acid-induced writhing response at 10 mg/kg, ip administered 30 mins prior to acetic acid-challenge measured for 20 mins; parameters: dose 10 mg/kg; method in brief: as §6
Mus musculus [16] = assay: Antinociceptive activity in Swiss mouse assessed as inhibition of acetic acid-induced writhing response at 1 to 3 mg/kg, ip administered 30 mins prior to acetic acid-challenge measured for 20 mins; method in brief: as §6
Mus musculus [17] = assay: Antinociceptive activity in ip dosed Swiss mouse assessed as inhibition of acetic acid-induced writhing response administered 30 mins prior to acetic acid-challenge measured for 20 mins; method in brief: as §6
Mus musculus [18] = assay: Antinociceptive activity in Swiss mouse assessed as inhibition of complete Freund's adjuvant-induced paw flinching at 10 mg/kg, ip administered 30 mins prior to complete Freund's adjuvant-challenge measured after 30 mins; parameters: dose 10 mg/kg; method in brief: as §3

Question: For O=c1cc(-c2ccc(O)cc2)oc2c([C@@H]3O[C@H](CO)[C@@H](O)[C@H](O)[C@H]3O)c(O)cc(O)c12 [VITEXIN], which inhibition (Mus musculus [1]) is on record?
Answer: inactive

Question: And the inhibition (Mus musculus [2])?
Answer: Active

Question: What about the inhibition (Mus musculus [3]) of the same molecule?
Answer: Active

Question: And the inhibition (Mus musculus [4])?
Answer: Active

Question: And the inhibition (Mus musculus [5])?
Answer: Active

Question: What about the inhibition (Mus musculus [6]) of the same molecule?
Answer: Dose-dependent effect

Question: What about the inhibition (Mus musculus [7]) of the same molecule?
Answer: Dose-dependent effect

Question: What about the inhibition (Mus musculus [8]) of the same molecule?
Answer: Active

Question: And the inhibition (Mus musculus [9])?
Answer: Active

Question: What about the inhibition (Mus musculus [10]) of the same molecule?
Answer: Active

Question: What about the inhibition (Mus musculus [11]) of the same molecule?
Answer: Active

Question: And the inhibition (Mus musculus [12])?
Answer: Active

Question: What about the inhibition (Mus musculus [13]) of the same molecule?
Answer: Active

Question: What about the inhibition (Mus musculus [14]) of the same molecule?
Answer: Active

Question: And the inhibition (Mus musculus [15])?
Answer: Active

Question: What about the inhibition (Mus musculus [16]) of the same molecule?
Answer: Active

Question: What about the inhibition (Mus musculus [17]) of the same molecule?
Answer: Dose-dependent effect

Question: And the inhibition (Mus musculus [18])?
Answer: Active
